Test results reported in ChEMBL document CHEMBL5653631, “A Potent and Selective ULK1 Inhibitor Suppresses Autophagy and Sensitizes Cancer Cells to Nutrient Stress” (iScience, 2018).

Experiments:
[1] = target: Serine/threonine-protein kinase PAK 3 (Homo sapiens) (UniProt O75914); assay: Inhibition of human recombinant PAK3 at 40 nM related to control ULK1
[2] = target: Serine/threonine-protein kinase 24 (Homo sapiens) (UniProt Q9Y6E0); assay: Inhibition of human recombinant MST3 at 40 nM related to control ULK1
[3] = target: T1, cGMP-dependent protein kinase 2 (Homo sapiens) (UniProt Q13237); assay: Inhibition of human recombinant PKG2 at 500 nM in presence of ATP by radiometric assay relative to control
T1 sequence (whole entry): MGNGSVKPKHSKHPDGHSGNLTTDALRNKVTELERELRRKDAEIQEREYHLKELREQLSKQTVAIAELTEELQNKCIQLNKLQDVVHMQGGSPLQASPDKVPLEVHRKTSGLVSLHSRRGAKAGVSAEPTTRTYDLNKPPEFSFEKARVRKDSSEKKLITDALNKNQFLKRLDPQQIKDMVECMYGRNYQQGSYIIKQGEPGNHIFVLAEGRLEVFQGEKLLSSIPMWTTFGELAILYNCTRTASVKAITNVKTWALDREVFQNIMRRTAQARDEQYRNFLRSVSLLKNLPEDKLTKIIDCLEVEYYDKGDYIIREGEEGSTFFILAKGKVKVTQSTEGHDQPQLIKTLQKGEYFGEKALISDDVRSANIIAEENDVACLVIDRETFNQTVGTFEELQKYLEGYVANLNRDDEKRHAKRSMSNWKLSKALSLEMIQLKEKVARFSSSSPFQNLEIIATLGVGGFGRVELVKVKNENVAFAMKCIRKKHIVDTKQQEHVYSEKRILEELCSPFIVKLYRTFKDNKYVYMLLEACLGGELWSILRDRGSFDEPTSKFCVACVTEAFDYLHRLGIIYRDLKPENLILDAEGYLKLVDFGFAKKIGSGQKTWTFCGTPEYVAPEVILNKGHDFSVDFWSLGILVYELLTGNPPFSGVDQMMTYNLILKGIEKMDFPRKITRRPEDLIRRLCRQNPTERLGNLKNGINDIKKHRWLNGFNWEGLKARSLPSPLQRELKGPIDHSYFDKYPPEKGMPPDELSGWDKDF

[4] = target: Tyrosine-protein kinase Tec (Homo sapiens) (UniProt P42680); assay: Inhibition of human recombinant TEC at 500 nM in presence of ATP by radiometric assay relative to control
[5] = target: Tyrosine-protein kinase JAK2 (Homo sapiens) (UniProt O60674); assay: Inhibition of human recombinant JAK2 at 500 nM related to control ULK1
Tyrosine-protein kinase JAK2 (Homo sapiens), sequence (O60674 whole entry): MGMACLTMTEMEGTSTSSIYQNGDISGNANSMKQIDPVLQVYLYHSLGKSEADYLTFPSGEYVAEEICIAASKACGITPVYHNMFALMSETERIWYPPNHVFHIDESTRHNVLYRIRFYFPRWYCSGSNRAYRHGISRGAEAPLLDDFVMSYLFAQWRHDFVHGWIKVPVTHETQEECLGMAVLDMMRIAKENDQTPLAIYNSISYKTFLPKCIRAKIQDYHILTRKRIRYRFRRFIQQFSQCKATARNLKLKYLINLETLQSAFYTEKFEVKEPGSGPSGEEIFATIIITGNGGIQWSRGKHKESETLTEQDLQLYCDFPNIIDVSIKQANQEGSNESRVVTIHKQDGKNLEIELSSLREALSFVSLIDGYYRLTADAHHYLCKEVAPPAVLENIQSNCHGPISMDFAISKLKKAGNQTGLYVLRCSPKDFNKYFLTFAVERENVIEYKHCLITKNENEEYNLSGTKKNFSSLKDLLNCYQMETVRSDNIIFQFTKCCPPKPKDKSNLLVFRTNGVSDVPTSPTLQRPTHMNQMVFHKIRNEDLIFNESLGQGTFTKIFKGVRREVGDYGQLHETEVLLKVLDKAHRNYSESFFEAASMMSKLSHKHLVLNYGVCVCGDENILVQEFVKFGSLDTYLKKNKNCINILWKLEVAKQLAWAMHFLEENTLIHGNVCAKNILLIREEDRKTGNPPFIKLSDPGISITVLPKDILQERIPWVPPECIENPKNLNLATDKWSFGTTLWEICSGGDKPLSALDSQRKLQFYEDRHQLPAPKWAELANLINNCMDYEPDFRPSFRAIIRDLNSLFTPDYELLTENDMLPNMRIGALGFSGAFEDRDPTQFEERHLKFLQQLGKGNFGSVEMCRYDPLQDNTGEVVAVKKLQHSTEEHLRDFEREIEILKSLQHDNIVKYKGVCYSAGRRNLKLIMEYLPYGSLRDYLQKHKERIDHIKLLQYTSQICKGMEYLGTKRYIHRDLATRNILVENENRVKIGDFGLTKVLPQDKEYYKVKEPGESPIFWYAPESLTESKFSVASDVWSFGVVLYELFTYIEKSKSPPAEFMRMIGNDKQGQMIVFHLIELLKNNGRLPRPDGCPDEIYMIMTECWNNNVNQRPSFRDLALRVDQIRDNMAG

[6] = target: Angiopoietin-1 receptor (Homo sapiens) (UniProt Q02763); assay: Inhibition of human recombinant Tie2 at 500 nM related to control ULK1
Angiopoietin-1 receptor (Homo sapiens), sequence (Q02763 whole entry): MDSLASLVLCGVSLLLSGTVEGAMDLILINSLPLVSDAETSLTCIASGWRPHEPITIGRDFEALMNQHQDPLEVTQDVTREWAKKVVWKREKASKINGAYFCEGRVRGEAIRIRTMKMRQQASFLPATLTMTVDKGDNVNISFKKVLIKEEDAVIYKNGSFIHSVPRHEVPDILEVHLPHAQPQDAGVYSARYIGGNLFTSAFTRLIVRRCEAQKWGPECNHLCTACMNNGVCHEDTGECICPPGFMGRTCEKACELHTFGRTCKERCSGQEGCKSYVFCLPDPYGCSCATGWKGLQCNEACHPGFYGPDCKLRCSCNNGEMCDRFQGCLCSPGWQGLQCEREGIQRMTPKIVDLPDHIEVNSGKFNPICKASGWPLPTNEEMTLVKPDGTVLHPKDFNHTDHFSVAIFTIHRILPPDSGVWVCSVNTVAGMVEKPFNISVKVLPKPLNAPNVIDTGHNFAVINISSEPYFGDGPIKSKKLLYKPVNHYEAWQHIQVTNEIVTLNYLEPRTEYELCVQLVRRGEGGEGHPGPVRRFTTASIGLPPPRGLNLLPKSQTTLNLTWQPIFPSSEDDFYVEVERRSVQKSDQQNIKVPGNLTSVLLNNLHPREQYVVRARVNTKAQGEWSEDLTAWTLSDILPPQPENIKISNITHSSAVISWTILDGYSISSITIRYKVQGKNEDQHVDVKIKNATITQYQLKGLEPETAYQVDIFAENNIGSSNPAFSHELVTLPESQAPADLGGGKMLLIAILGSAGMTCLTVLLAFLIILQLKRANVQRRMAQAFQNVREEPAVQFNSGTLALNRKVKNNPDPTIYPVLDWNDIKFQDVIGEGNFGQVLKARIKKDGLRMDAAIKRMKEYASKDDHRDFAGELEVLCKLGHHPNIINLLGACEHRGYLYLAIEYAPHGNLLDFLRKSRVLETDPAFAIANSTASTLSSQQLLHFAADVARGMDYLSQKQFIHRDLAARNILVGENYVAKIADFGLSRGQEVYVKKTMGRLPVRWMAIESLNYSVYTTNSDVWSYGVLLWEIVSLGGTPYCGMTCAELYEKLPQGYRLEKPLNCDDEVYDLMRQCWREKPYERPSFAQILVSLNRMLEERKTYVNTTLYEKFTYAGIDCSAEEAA

[7] = target: Tyrosine-protein kinase receptor UFO (Homo sapiens) (UniProt P30530); assay: Inhibition of human recombinant AXL at 500 nM related to control ULK1
Method in brief: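 Panel of 327 recombinant human kinases, each assayed in vitro by radiometric activity assay in duplicate at a single inhibitor concentration per compound, chosen with reference to its ULK1 inhibition. Activity remaining was expressed as percent of vehicle control, and percent inhibition was calculated as 100 minus percent activity remaining.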

[8] = target: Focal adhesion kinase 1 (Homo sapiens) (UniProt Q05397); assay: Inhibition of human recombinant FAK at 500 nM in presence of ATP by radiometric assay relative to control
Focal adhesion kinase 1 (Homo sapiens), sequence (Q05397 2-1052 limits assumed): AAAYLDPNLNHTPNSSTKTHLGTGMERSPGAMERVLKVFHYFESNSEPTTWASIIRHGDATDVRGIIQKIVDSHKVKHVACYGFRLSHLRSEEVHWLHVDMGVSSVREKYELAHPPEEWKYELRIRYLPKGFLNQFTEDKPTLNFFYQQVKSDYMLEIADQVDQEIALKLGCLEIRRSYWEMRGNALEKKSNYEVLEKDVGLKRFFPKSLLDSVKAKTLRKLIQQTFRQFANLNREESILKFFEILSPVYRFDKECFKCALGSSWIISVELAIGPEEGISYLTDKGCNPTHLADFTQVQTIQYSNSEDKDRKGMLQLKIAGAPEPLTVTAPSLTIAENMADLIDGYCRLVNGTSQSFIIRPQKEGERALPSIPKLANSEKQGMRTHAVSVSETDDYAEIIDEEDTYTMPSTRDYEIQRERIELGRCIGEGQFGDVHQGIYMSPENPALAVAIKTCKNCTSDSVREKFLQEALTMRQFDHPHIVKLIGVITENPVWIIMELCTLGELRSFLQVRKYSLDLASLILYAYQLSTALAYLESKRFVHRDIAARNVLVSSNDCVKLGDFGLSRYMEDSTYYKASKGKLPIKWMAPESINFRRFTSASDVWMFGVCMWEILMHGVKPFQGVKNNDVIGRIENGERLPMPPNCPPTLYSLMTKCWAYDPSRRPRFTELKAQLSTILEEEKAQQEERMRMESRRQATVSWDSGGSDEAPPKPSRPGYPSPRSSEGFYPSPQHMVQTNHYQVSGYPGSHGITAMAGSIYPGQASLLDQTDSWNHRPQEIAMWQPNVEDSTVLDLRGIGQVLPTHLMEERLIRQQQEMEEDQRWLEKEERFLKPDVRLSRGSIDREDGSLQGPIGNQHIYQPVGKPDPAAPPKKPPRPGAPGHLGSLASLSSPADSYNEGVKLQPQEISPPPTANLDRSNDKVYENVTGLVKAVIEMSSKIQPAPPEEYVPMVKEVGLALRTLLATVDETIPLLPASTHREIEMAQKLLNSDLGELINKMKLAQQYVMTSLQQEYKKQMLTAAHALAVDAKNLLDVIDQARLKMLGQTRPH

[9] = target: T2, MAP kinase-activated protein kinase 5 (Homo sapiens) (UniProt Q8IW41); assay: Inhibition of human recombinant MAPKAPK5 at 15 nM in presence of ATP by radiometric assay relative to control
T2 sequence (whole entry): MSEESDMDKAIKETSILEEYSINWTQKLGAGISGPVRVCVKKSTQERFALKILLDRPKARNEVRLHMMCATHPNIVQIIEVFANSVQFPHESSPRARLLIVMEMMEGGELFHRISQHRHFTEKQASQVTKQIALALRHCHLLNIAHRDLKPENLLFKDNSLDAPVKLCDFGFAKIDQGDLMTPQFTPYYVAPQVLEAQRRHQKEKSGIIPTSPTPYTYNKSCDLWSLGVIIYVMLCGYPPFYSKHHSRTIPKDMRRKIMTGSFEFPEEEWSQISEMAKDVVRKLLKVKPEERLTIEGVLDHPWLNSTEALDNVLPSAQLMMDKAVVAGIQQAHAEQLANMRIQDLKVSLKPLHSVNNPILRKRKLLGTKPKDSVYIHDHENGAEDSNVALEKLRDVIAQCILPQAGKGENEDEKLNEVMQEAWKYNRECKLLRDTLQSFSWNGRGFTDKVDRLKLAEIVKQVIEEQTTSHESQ

[10] = target: Serine/threonine-protein kinase WNK3 (Homo sapiens) (UniProt Q9BYP7); assay: Inhibition of human recombinant Wnk3 at 15 nM in presence of ATP by radiometric assay relative to control
Serine/threonine-protein kinase WNK3 (Homo sapiens), sequence (Q9BYP7 whole entry): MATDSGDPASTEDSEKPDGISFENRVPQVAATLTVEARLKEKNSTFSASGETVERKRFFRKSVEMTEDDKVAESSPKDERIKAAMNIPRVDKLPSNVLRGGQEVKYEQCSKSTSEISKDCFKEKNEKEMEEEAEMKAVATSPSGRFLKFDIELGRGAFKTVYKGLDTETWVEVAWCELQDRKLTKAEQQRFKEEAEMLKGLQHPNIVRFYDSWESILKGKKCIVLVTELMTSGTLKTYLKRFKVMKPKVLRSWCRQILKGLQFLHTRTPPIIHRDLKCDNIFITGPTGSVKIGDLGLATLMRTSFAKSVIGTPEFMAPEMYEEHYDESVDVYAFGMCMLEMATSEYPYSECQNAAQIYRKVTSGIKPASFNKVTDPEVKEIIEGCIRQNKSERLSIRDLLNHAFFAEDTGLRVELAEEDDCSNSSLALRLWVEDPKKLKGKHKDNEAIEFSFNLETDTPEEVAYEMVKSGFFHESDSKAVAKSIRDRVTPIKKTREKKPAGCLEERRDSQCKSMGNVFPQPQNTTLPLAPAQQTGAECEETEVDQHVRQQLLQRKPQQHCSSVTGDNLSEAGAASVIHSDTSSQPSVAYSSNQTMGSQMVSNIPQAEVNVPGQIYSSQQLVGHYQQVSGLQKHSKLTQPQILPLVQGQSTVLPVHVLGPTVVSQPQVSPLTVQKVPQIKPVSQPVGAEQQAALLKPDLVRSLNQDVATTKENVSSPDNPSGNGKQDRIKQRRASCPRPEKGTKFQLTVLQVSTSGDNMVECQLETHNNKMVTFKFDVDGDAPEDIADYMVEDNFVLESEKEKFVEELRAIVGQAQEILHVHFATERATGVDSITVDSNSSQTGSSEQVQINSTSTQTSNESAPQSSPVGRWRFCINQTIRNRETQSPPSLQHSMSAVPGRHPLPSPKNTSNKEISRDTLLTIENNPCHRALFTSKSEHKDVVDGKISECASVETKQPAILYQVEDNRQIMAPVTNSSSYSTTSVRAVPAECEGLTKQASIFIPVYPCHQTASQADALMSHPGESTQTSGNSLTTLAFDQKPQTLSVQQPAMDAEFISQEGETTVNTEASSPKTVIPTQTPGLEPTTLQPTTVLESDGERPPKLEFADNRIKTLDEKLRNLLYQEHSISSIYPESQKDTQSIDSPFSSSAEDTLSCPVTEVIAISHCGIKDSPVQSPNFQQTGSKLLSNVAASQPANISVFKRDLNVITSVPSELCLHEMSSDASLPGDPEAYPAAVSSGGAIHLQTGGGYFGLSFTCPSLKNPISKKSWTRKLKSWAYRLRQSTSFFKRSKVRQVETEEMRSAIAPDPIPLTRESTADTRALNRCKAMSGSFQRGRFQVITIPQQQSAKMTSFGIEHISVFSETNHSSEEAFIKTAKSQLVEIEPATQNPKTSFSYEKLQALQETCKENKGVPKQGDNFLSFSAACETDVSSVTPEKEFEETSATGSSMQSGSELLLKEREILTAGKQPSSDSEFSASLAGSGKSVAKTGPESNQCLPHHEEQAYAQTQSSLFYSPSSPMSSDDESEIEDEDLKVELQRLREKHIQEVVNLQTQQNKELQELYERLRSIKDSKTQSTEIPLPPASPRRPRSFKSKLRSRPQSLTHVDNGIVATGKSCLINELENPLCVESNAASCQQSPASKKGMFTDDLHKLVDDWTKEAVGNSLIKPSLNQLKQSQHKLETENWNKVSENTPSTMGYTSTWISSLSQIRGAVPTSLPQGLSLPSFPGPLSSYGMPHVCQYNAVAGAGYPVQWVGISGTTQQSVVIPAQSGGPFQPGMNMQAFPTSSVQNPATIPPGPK

[11] = target: T3, Serine/threonine-protein kinase 17A (Homo sapiens) (UniProt Q9UEE5); assay: Inhibition of human recombinant DRAK1 at 15 nM related to control ULK1
T3 sequence (whole entry): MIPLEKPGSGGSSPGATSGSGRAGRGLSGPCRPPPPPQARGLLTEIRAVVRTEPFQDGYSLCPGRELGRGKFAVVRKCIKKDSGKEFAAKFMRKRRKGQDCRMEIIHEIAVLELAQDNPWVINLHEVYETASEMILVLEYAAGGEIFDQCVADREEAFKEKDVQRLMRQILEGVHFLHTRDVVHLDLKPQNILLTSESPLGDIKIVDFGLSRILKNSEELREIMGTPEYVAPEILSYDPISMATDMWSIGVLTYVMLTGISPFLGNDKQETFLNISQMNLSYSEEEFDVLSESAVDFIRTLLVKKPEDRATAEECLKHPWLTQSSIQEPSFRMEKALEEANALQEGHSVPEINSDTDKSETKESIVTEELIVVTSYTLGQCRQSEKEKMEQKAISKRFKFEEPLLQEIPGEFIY

SMILES: O=C(N[C@@H](C1CC1)C(F)(F)F)c1cc(-c2cnn3cc(-c4ccc(F)cc4)cnc23)cs1
- fold change (FC) [1]: 0
- fold change (FC) [2]: 0.27

SMILES: CNC(=O)c1ccccc1Oc1nc(Nc2cc(OC)c(OC)c(OC)c2)ncc1Br
- inhibition [3]: 2%
- inhibition [4]: 2%
- fold change (FC) [5]: 1.05
- fold change (FC) [6]: 0.31
- fold change (FC) [7]: 0.07
- inhibition [8]: 71%

SMILES: CC(C)[C@H](NC(=O)c1cc(-c2cnn3cc(-c4ccc(OCCN5CCCCC5)cc4)cnc23)cs1)C(F)(F)F
- inhibition [9]: 0%
- inhibition [10]: 0%
- fold change (FC) [11]: 0.81
